{"source": "paper PMC8015125", "about": "(ACS Omega, 2021)", "key": {"BPH1 cell line": {"tested_on": "BPH1 cell line", "assay": "MTT assay on BPH1", "format": "cell-based, human", "details": "read-out: IC50 BPH1, 24 h treatment", "summary_of_the_method": "(§1)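 Cells were grown in RPMI or DMEM with 10% FBS, penicillin and streptomycin at 37 °C under 5% CO2. They were seeded at 1 × 10^4 cells/well and exposed 24 h later for 24 h to the test compound at different concentrations (complexes 0–100 μM). After two PBS washes, 0.5 mg mL–1 MTT was added for 3–4 h at 37 °C. Formazan was dissolved in extraction buffer and OD read at 570 nm. % survival was taken relative to untreated cells (100%) to give IC50. Ratios were BPH1/PC3 and WI-38/A549 IC50.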"}, "[1]": {"tested_on": "WI-38 lung fibroblast cells", "assay": "MTT assay on WI-38", "format": "cell-based", "details": "read-out: IC50 WI-38, 24 h treatment", "summary_of_the_method": "as §1"}, "A549 cell line": {"tested_on": "A549 cell line", "assay": "MTT assay on A549", "format": "cell-based", "details": "read-out: IC50 A549, 24 h treatment", "summary_of_the_method": "as §1"}, "PC3 cell line": {"tested_on": "PC3 cell line", "assay": "MTT assay on PC3", "format": "cell-based, human", "details": "24 h treatment", "summary_of_the_method": "as §1"}}}
{"compound": "N.N.[Cl][Pt][Cl]", "note": "[cisplatin, reference compound]", "values": [{"measurement": "IC50", "setting": "BPH1 cell line", "value": "8 ± 1.03", "unit": "µM"}, {"measurement": "IC50", "setting": "[1]", "value": "66.5 ± 2.12", "unit": "µM"}, {"measurement": "IC50", "setting": "A549 cell line", "value": "60.1 ± 2.43", "unit": "µM"}, {"measurement": "R1 = IC50 ratio of BPH1 cells to PC3 cells", "setting": "PC3 cell line", "value": 1.4}, {"measurement": "IC50", "setting": "PC3 cell line; read-out: IC50 PC3, MTT", "value": "5.4 ± 1.93", "unit": "µM"}]}
